The target of test [1] is Tyrosine-protein kinase ABL1 (Homo sapiens) (UniProt P00519). The test can be described thus: Inhibition of Abl at 10 uM by HTRF assay relative to control. The method, boiled down:
(§1)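 HTRF kinase assay, one panel of kinases. Inhibitor stock 50 µM in 100% DMSO; tested at 10 µM. ATP and substrate at final levels near Km. Final buffer: 50 mM Hepes/NaOH pH 7.4, 40 µM Na3VO4, 0.005% Tween-20, 1 mM DTT, MnCl2 or MgCl2 at kinase-dependent levels. Started by adding ATP/substrate. Reaction run at room temperature, time varied by kinase. Detection mix in 50 mM Hepes pH 7.4, 0.1% BSA, 150 mM KF, incubated ≥1 h at room temperature. Activity expressed as % of uninhibited control; n=2.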

In test [2] the target is 3-phosphoinositide-dependent protein kinase 1 (Homo sapiens) (UniProt O15530). Kind of test: Inhibition of PDK1 at 10 uM by HTRF assay relative to control.
The target of test [3] is Mitogen-activated protein kinase 9 (Homo sapiens) (UniProt P45984). Kind of test: Inhibition of JNK2 at 10 uM by HTRF assay relative to control. The method, boiled down: as §1
In test [4] the target is T1, Tyrosine-protein kinase ZAP-70 (Homo sapiens) (UniProt P43403).
T1 sequence (whole entry): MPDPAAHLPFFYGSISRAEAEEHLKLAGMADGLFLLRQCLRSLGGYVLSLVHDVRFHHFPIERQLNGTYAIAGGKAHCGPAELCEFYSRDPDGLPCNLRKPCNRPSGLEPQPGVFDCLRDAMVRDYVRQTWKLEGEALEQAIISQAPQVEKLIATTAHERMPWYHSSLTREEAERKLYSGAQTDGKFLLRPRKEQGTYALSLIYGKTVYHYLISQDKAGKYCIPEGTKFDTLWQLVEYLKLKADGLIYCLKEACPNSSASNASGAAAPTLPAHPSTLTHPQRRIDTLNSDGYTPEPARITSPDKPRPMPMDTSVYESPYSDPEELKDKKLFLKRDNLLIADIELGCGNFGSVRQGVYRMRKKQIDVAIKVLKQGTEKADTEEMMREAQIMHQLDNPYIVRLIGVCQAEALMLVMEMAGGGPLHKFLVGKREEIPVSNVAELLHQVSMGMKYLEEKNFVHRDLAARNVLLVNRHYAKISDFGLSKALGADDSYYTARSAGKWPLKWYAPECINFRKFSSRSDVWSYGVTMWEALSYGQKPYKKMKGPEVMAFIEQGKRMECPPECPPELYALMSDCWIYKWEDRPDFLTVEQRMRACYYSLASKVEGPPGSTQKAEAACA
The test can be described thus: Inhibition of ZAP70 at 10 uM by HTRF assay relative to control. The method, boiled down:
as §1
(In general: Time-resolved FRET reads energy transfer from a long-lived donor to a nearby acceptor.)

In test [5] the target is RAC-alpha serine/threonine-protein kinase (Homo sapiens) (UniProt P31749). The test can be described thus: Inhibition of AKT1/PKBalpha at 10 uM by HTRF assay relative to control. The method, boiled down:
as §1

The target in test [6] is Mitogen-activated protein kinase 1 (Homo sapiens) (UniProt P28482). The test can be described thus: Inhibition of ERK2 at 10 uM by HTRF assay relative to control. The method, boiled down: as §1
In test [7] the target is T2, Mitogen-activated protein kinase 12 (Homo sapiens) (UniProt P53778).
T2 sequence (whole entry): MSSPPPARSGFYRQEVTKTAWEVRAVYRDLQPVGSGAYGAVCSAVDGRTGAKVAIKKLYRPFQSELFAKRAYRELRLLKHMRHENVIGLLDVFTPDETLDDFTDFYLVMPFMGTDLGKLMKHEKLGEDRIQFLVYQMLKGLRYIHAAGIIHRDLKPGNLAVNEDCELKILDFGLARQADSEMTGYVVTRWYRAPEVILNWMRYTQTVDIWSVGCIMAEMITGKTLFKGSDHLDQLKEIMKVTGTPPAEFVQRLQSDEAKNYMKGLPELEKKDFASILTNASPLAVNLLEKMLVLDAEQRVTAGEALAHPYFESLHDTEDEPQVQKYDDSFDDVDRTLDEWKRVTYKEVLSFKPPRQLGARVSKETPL
The test can be described thus: Inhibition of p38-gamma at 10 uM by HTRF assay relative to control. A digest of the protocol:
as §1

Test [8] has as its target Ribosomal protein S6 kinase alpha-3 (Homo sapiens) (UniProt P51812). The test can be described thus: Inhibition of RSK2 at 10 uM by HTRF assay relative to control. A digest of the protocol:
as §1

The target in test [9] is Calcium/calmodulin-dependent protein kinase type II subunit alpha (Homo sapiens) (UniProt Q9UQM7). Kind of test: Inhibition of CaMK2alpha at 10 uM by HTRF assay relative to control. A digest of the protocol: as §1
Test [10] has as its target MAP kinase-activated protein kinase 2 (Homo sapiens) (UniProt P49137). Kind of test: Inhibition of MAPKAPK2 at 10 uM by HTRF assay relative to control. A digest of the protocol:
as §1

Test [11] deals with Platelet-derived growth factor receptor beta (Homo sapiens) (UniProt P09619). Kind of test: Inhibition of PDGFRbeta at 10 uM by HTRF assay relative to control. The method, boiled down:
as §1

Test [12] is described as follows: Inhibition of AMPKalpha at 10 uM by HTRF assay relative to control. A digest of the protocol: as §1
Test [13] in a line: Inhibition of PKA at 10 uM by HTRF assay relative to control. The method, boiled down: as §1
In test [14] the target is Protein-tyrosine kinase 6 (Homo sapiens) (UniProt Q13882). Kind of test: Inhibition of Brk at 10 uM by HTRF assay relative to control. A digest of the protocol: as §1
The target in test [15] is Fibroblast growth factor receptor 1 (Homo sapiens) (UniProt P11362). Kind of test: Inhibition of FGFR1 at 10 uM by HTRF assay relative to control. A digest of the protocol:
as §1

The nature of test [16]: Inhibition of IRK at 10 uM by HTRF assay relative to control. The method, boiled down:
as §1

Test [17] deals with Insulin-like growth factor 1 receptor (Homo sapiens) (UniProt P08069). Kind of test: Inhibition of IGF1R at 10 uM by HTRF assay relative to control. The method, boiled down: as §1
The target in test [18] is Focal adhesion kinase 1 (Homo sapiens) (UniProt Q05397). The test can be described thus: Inhibition of FAK at 10 uM by HTRF assay relative to control. The method, boiled down: as §1
Chain of Focal adhesion kinase 1 (Homo sapiens) (Q05397 2-1052 limits assumed): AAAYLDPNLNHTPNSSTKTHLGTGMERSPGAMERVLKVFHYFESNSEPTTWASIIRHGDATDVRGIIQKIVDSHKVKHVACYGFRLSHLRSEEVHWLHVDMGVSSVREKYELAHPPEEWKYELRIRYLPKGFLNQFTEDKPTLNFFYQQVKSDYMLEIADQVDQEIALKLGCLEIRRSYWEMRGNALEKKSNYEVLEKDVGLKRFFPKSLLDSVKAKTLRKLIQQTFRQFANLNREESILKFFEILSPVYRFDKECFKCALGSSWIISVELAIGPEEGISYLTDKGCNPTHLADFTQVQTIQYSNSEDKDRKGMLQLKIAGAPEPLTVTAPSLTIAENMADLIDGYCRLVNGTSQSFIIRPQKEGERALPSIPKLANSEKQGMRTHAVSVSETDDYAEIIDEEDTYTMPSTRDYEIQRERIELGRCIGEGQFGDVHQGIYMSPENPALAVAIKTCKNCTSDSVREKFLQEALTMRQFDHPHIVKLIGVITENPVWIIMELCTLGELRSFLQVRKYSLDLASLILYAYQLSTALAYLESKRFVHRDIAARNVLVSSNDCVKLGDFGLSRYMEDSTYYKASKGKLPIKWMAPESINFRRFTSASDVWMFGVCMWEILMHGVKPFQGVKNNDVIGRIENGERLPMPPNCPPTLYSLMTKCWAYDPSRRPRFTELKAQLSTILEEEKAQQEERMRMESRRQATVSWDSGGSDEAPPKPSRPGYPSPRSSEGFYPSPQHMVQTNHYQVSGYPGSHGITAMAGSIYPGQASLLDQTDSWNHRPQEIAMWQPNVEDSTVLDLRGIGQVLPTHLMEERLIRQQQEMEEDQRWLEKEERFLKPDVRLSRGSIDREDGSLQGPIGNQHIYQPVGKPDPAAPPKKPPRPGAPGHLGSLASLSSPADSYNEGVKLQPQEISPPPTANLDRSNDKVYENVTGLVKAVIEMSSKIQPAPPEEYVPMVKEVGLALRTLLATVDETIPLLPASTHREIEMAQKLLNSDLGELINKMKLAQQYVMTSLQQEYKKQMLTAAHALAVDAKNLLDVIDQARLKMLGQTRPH

Chain of Fibroblast growth factor receptor 1 (Homo sapiens) (P11362 22-822 limits assumed): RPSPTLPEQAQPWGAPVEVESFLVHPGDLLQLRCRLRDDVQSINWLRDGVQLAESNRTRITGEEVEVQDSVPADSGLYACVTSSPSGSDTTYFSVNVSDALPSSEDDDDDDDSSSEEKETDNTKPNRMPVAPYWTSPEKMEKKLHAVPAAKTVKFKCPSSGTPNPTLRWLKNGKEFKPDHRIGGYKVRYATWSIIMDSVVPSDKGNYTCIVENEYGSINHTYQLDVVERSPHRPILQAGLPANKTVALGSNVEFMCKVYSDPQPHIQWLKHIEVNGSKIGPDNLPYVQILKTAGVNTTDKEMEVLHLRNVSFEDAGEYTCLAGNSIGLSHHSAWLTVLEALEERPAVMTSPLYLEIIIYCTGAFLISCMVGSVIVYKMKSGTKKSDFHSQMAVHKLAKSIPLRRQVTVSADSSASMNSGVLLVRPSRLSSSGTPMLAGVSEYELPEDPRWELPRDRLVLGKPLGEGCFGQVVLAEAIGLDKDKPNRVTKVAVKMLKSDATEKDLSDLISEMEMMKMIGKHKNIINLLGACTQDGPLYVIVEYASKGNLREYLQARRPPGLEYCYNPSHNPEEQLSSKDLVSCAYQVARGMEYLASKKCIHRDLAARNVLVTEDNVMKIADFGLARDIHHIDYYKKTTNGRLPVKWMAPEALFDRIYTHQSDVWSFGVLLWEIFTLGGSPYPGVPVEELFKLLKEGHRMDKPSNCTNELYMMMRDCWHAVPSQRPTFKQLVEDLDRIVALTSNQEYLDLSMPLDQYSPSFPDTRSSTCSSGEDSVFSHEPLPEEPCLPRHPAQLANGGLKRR
Chain of MAP kinase-activated protein kinase 2 (Homo sapiens) (P49137 whole entry, looked up): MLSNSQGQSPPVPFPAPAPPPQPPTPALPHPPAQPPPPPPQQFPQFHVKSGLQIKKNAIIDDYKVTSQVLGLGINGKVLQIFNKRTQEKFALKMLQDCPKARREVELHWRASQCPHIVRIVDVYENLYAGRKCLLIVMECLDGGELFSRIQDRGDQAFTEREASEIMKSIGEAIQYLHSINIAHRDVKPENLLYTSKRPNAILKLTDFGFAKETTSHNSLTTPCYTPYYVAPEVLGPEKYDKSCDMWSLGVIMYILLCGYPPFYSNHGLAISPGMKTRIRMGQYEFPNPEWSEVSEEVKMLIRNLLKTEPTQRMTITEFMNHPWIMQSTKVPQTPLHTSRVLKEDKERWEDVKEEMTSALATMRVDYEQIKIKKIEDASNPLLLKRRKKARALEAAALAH
Chain of RAC-alpha serine/threonine-protein kinase (Homo sapiens) (P31749 whole entry): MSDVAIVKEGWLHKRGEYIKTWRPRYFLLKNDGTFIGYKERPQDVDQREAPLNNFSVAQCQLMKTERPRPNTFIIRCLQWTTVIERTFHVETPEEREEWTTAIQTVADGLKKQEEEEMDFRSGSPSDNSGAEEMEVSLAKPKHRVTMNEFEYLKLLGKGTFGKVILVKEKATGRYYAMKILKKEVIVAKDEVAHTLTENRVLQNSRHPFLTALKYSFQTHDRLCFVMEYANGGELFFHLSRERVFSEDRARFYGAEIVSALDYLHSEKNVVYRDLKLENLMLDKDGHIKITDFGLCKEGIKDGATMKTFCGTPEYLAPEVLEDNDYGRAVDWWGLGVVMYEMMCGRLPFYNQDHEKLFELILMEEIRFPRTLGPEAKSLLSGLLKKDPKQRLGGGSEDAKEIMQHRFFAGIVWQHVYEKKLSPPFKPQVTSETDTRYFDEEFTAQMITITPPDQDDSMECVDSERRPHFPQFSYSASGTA
Chain of Mitogen-activated protein kinase 9 (Homo sapiens) (P45984 whole entry, looked up): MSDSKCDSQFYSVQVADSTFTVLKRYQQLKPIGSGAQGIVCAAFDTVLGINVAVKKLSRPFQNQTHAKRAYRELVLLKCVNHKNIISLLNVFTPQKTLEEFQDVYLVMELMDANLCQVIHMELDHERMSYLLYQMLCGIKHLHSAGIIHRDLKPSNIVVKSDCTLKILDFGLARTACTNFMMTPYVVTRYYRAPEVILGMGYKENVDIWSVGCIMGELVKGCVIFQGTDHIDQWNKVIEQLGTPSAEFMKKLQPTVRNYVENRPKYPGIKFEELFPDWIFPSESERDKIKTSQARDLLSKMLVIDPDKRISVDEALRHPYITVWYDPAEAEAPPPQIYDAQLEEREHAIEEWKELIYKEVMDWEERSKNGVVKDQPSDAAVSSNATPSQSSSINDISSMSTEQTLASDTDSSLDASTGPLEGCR
Chain of Tyrosine-protein kinase ABL1 (Homo sapiens) (P00519 whole entry): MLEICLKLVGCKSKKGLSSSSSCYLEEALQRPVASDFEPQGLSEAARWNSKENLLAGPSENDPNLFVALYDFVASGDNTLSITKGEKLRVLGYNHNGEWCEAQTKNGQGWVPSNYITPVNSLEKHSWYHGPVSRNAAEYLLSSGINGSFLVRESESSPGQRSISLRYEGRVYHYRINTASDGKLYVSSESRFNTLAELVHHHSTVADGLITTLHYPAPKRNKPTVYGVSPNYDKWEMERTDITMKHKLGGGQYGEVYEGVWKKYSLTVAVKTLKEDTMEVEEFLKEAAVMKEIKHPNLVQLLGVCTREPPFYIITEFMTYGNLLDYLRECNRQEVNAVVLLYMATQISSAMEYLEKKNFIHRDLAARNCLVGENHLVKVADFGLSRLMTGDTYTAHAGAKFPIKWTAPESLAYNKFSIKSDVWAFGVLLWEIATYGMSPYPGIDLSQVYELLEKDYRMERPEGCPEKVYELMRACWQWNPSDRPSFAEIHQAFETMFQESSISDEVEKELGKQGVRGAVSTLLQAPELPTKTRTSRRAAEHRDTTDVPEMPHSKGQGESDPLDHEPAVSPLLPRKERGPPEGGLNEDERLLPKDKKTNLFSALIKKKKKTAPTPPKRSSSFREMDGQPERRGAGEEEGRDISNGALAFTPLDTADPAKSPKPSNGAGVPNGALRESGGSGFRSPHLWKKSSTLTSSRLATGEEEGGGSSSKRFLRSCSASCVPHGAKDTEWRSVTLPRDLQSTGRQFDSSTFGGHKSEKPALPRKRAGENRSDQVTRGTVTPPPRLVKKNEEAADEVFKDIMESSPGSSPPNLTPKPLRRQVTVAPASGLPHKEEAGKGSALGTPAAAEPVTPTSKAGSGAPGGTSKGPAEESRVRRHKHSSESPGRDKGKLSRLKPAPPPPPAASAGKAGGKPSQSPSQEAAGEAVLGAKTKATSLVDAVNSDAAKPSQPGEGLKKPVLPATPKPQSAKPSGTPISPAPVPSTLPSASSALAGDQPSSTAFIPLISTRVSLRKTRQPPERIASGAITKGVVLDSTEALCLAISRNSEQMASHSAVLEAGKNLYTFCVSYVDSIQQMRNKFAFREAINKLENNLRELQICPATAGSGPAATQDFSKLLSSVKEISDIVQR
Chain of Protein-tyrosine kinase 6 (Homo sapiens) (Q13882 whole entry, looked up): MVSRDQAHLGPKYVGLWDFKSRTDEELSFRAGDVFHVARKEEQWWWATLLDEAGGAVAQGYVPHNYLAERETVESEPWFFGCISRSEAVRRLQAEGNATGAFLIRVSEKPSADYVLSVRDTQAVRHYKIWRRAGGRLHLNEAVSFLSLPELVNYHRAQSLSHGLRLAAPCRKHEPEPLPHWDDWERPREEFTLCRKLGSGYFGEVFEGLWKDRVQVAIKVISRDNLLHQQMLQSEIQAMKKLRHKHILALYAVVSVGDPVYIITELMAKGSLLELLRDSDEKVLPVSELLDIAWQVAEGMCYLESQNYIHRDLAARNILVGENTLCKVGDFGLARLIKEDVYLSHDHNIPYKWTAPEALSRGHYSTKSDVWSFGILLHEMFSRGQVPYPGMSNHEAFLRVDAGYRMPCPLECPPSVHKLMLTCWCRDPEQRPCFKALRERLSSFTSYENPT

By inhibition is commonly meant the share of the control response that was lost under treatment. Consider `O=C(c1nc(SCc2ccc(Cl)cc2)n2ccccc12)N1CCN(c2ncnc3c2CN(Cc2ccccc2)CC3)CC1`, for which the inhibition in test [1] was 13%; in test [2], 0%; in test [3] it was 1%; in test [4], 3%; in test [5], 0%; in test [6], 3%. The inhibition came to 0% in test [7]; 0% in test [8]; 0% in test [9]; 1% in test [10]; 7% in test [11]; 1% in test [12]. The inhibition in [13] stood at 0%; in test [14] it was 9%; in [15], 0%; in test [16], 0%; in test [17], 0%; in [18], 0%.

Regarding `COc1cccc(Nc2cc(Nc3cccc(C(=O)N(C)CCc4ccccn4)c3)nc(N)n2)c1`, the inhibition came to 8% in [1]; 4% in [2]; 9% in test [3]; 3% in [4]; 1% in [5]; 0% in [6]. In addition, the inhibition in [7] came to 3%; in test [8], 0%; in [9] it was 0%; in test [10], 0%; in test [11], 3%; in test [12] it was 13%. Also, the inhibition turned out to be 0% in test [13]; 21% in test [14]; 7% in [15]; 6% in test [16]; 0% in test [17]; 11% in test [18].

On to `Nc1nc(Nc2ccc(C(=O)NCCc3ccncc3)cc2)cc(N2CCOCC2)n1`, for which the inhibition in test [1] was found to be 6%; in test [2], 1%; in test [3] it was 5%; in test [4], 6%; in test [5], 2%; in test [6], 0%. Moreover, the inhibition turned out to be 3% in [7]; 0% in [8]; 0% in test [9]; 1% in test [10]; 13% in test [11]; 0% in [12]. Also, the inhibition in test [13] was found to be 3%; in test [14], 0%; in test [15] it was 0%; in test [16] it was 0%; in test [17], 0%; in test [18], 3%.

Consider `O=C(CN1CCN(c2ncnc3c2CN(Cc2ccccc2)CC3)CC1)Nc1cc(F)ccc1F`, for which the inhibition worked out at 3% in [1]; 0% in test [2]; 1% in test [3]; 5% in [4]; 0% in [5]; 0% in [6]. The inhibition in test [7] came out at 0%; in [8] it was 0%; in test [9], 0%; in [10], 0%; in test [11], 5%; in test [12], 0%. Besides, the inhibition in [13] amounted to 0%; in [14] it was 9%; in test [15], 0%; in test [16], 0%; in [17], 0%; in [18], 0%.

For `CN(C)CC(C)(C)CNC(=O)C1CCN(c2cc(N3CCOCC3)nc(N)n2)CC1`, the inhibition in [1] worked out at 2%; in [2], 0%; in test [3] it was 1%; in test [4], 8%; in [5], 0%; in [6], 0%. In addition, the inhibition in test [7] stood at 2%; in test [8], 0%; in test [9], 0%; in [10] it was 0%; in test [11], 6%; in [12], 11%. Besides, the inhibition is 0% in test [13]; 3% in [14]; 21% in test [15]; 0% in [16]; 0% in test [17]; 3% in test [18].

For `O=C(NC[C@@H]1CCCO1)c1cccc(Nc2nccc(Nc3ccc4ncsc4c3)n2)c1`, the inhibition in [1] was 44%; in test [2], 3%; in test [3], 87%; in test [4] it was 19%; in test [5], 0%; in test [6], 0%. The inhibition in test [7] was determined as 3%; in test [8], 9%; in test [9] it was 0%; in test [10], 1%; in [11], 98%; in test [12], 36%. Besides, the inhibition in [13] came out at 4%; in test [14], 81%; in test [15], 95%; in [16] it was 83%; in test [17], 83%; in test [18] it was 99%.

Regarding `Cc1cccc(Nc2nccc3c2CN(C(=O)c2cc(C)n(C)c2C)CC3)c1`, the inhibition in test [1] turned out to be 0%; in [2] it was 0%; in test [3], 3%; in [4], 4%; in test [5], 0%; in test [6], 6%. In addition, the inhibition turned out to be 1% in test [7]; 0% in [8]; 0% in test [9]; 0% in test [10]; 5% in test [11]; 1% in test [12]. Also, the inhibition in test [13] came out at 0%; in test [14], 13%; in test [15], 0%; in test [16], 0%; in [17], 0%; in test [18], 1%.

With `CN(CCc1ccccn1)C(=O)c1cccc(Nc2nccc(Nc3ccc4ncsc4c3)n2)c1`, the inhibition was 69% in test [1]; 0% in test [2]; 53% in test [3]; 13% in test [4]; 0% in [5]; 0% in test [6]. Also, the inhibition came out at 1% in test [7]; 35% in test [8]; 0% in test [9]; 1% in [10]; 91% in test [11]; 16% in test [12]. Besides, the inhibition worked out at 1% in [13]; 78% in test [14]; 80% in [15]; 34% in [16]; 50% in test [17]; 78% in test [18].

Consider `Cc1cccc(N(C)c2cc(N3CCN(C(=O)Cc4c[nH]c5ccccc45)CC3)ncn2)c1`, for which the inhibition was 6% in test [1]; 3% in test [2]; 5% in test [3]; 2% in test [4]; 0% in test [5]; 5% in [6]. Also, the inhibition was 3% in test [7]; 0% in [8]; 0% in test [9]; 0% in [10]; 1% in [11]; 3% in [12]. Moreover, the inhibition in test [13] came out at 0%; in test [14], 16%; in test [15] it was 5%; in test [16], 0%; in test [17], 0%; in test [18], 5%.

As for `Nc1nc(N2CCOCC2)cc(N2CCC(C(=O)NCc3cccs3)CC2)n1`, the inhibition amounted to 0% in [1]; 0% in test [2]; 3% in [3]; 3% in test [4]; 0% in [5]; 0% in test [6]. In addition, the inhibition is 0% in test [7]; 0% in [8]; 0% in test [9]; 0% in test [10]; 8% in test [11]; 5% in test [12]. In addition, the inhibition in test [13] turned out to be 0%; in [14] it was 15%; in test [15] it was 11%; in test [16] it was 0%; in [17], 0%; in test [18], 3%.

Values taken from ChEMBL document CHEMBL1150387, “Development and experimental validation of a docking strategy for the generation of kinase-targeted libraries” (J Med Chem, 2008).
